# Efflux pump mplx = inhibitors of Candida efflux pumps in yeast, primary screen, S. cerevisiae, Nile Red, multiplex; inhibition, % at 10 µM; S. cerevisiae Candida pump triplex; 330,000 compounds, 0.44% hits;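 active means plate passing quality check with inhibition over a set limit, or well fluorescence over plate mean plus 4 SD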;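 further: Nile Red retained in pooled yeast measured as flow cytometry median fluorescence; 0% = buffer negative control and 100% = Enniatin B positive control; higher means more Nile Red kept so more efflux inhibition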
# Rtt109 Vps75 = inhibitors of C. albicans Rtt109/Vps75 HAT, primary screen, biochemical, ThioGlo CoA-SH fluorescence, plate reader; Histone acetyltransferase RTT109 (Candida albicans (strain SC5314 / ATCC MYA-2876)), …; purified Rtt109/Vps75, 4 h; inhibition, % at 34.9 µM; 330,000 compounds, 0.16% hits; AID 540336, 2011;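 active means inhibition of at least 50% in every replicate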
# ASAP1 GAP inh = inhibitors of human ASAP1 ArfGAP activity, primary screen, biochemical, fluorescence polarization; Arf-GAP with SH3 domain, ANK repeat and PH domain-containing protein 1 (Homo sapiens), …; ASAP1-stimulated ARF1 GTP hydrolysis, GDP FP detection; inhibition, % at 16.5 µM; 360,000 compounds, 0.19% hits; in the data active means inhibition above about 25%;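 further: 0% = vehicle with enzyme and substrate and 100% = no enzyme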
# FGF22 binding = binders of human FGF22 protein, primary screen, FGF22 synaptogenesis inhibitor project, biophysical, thermal shift, single point | Fibroblast growth factor 22 (Homo sapiens), Q9HCT0 | recombinant FGF22 thermal shift, SYPRO orange fluorescence; percent of sucrose octasulfate shift, DMSO zero | activity (Tm shift, normalised), % at 9.99 µM | 340,000 compounds, 1.5% hits | AID 651658, 2012;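 active means mean Tm shift, scaled 0 neutral to 100 positive control, at about 1.3% or above, every replicate too, limit read from the data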
# Target sequence (Q9HCT0 whole entry, looked up): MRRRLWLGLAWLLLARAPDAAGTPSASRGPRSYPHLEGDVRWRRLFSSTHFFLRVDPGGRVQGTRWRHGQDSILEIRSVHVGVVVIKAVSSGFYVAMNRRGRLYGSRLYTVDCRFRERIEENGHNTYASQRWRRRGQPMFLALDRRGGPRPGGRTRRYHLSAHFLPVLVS
# ARFGAP1 inhibitor = inhibitors of rat ARFGAP1 GAP activity, primary screen, biochemical, fluorescence polarization, GDP tracer; ADP-ribosylation factor GTPase-activating protein 1 (Rattus norvegicus), Q62848; inhibition, % at 16.5 µM; 360,000 compounds, 0.26% hits; Arfgap1-stimulated ARF1 GTP hydrolysis, GDP FP detection;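 active means inhibition above a per-plate limit, mean inhibition of low control wells plus 3 SD, cut at about 25% in these data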;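 further: 0% = DMSO wells with enzyme and 100% = wells lacking Arfgap1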
# Target sequence (Q62848 1-136 limits assumed): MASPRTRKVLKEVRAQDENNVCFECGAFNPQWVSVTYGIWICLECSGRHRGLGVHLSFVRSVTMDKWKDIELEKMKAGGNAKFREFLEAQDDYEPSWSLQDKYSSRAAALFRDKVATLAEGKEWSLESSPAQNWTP
#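 System: truncated rat Arfgap1 GAP domain / Benchmarks: high control wells lacking Arfgap1, low control full reaction with DMSO / Times: compound-enzyme preincubation 20 min, reaction 120 min, detection 60 min, 25 °C / Repeats: one replicate per compound / Also added: human ARF1(Δ1-17)-GTP substrate / Measured by: Tracer-displacement fluorescence polarization with EDTA stop, 620/688 nm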
# ASAP1 GAP conf = ASAP1 GAP activity inhibitors, confirmation, biochemical, fluorescence polarization, human, triplicate; shares compounds with ASAP1 GAP inh; ASAP1-stimulated Arf1 GTPase, GDP fluorescence polarization; inhibition, % at 16.5 µM; 620 compounds, 37% hits; AID 624431, 2012;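 active means mean inhibition over triplicates exceeds the hit threshold derived for the earlier primary screening run, cut at about 25% in these data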
# The depositor's hits bear a star; i = inactive; ? = inconclusive; . = no result shown. In the library only some 1.9% were active in any assay of this set; here they are far more common.
SMILES,Efflux pump mplx,Rtt109 Vps75,ASAP1 GAP inh,FGF22 binding,ARFGAP1 inhibitor,ASAP1 GAP conf
CN(CCc1ccccn1)C(=O)CC1C(=O)NCCN1Cc1ccccc1C(F)(F)F (stereo unspecified),0,-3,-11,1,-1,.
O=C(OCc1nc2ccccc2s1)c1ccccc1O,0,10,8,0,12,.
CC1CC(C)CN(C(=O)CSc2nc3ccsc3c(=O)n2Cc2ccccn2)C1 (stereo unspecified),0,4,0,.,2,.
COc1ccc(C(=O)Nc2ccc(OCC(F)(F)C(F)F)c(C(F)(F)F)c2)cc1OC,0,-5,26*,.,-3,26*
CN1CCN(c2ccc(NC(=O)c3ccc(-c4cccc([N+](=O)[O-])c4)o3)cc2)CC1,0,?,31*,0,17,106*
CC(=O)c1ccc(OCc2cn(CC(=O)c3ccc(O)cc3)nn2)c(C)c1,.,.,3,1,2,.
COc1ccc2cc3c(N)nn(C(=O)c4ccc(Cl)c([N+](=O)[O-])c4)c3nc2c1,0,0,73*,0,0,118*
CC(=O)COc1ccc2c(C)c(-c3ccccc3)c(=O)oc2c1,0,-10,0,0,9,.
Cc1sc2ncnc(N3CCN(S(=O)(=O)c4ccc(F)cc4)CC3)c2c1C,0,6,-7,0,-9,.
Cc1ccc(SCC(=O)NC2CC2)cc1,0,1,27*,0,-3,0
Cc1ccc(S(=O)(=O)c2c(N)n(CCC(C)C)c3nc4ccccc4nc23)cc1,0,14,25*,.,10,2
CC(=O)C1C(c2ccc(C)cc2)c2c(n[nH]c2C)CC1(C)O (stereo unspecified),0,9,43*,.,-10,1
Cc1ccc(C=NNC(=O)c2cc(-c3cccnc3)nc3ccccc23)o1,0,0,25*,0,3,10
Cc1ccc(-c2csc(NC(=O)COc3ccc(N(C)S(=O)(=O)c4ccc(C)cc4)cc3)n2)cc1,0,-2,25*,0,4,7
COc1ccc(NS(=O)(=O)c2ccc(NC(=S)NC(=O)C(C)C)cc2)cc1,0,-4,31*,.,2,11
Cc1cccc(OCc2nnc(SCC(=O)Nc3ccc(N4CCOCC4)cc3)o2)c1,0,-7,32*,0,3,2
CCOCCCNC(=O)C1(O)c2ccccc2NC(=O)N1c1ccc(C)c(C)c1 (stereo unspecified),0,6,6,0,-1,.
O=C(Cc1ccc(Cl)cc1)Nc1cccc2ncccc12,0,-7,-1,0,17,.
CCCCC1=C([O-])C2N=CC=CC2=[N+](c2ccccn2)C1=O (stereo unspecified),0,-3,7,.,12,.
CN(C)C(=O)c1cc(C(=O)c2c(F)cccc2F)c[nH]1,0,-4,0,0,8,.
CCCc1nc2c(C)cc(C)cc2c(N)c1CC,0,-3,11,.,11,.
CC1CCN(C(=O)COC(=O)c2cc3ccccc3cc2O)CC1,0,1,26*,.,8,15
Cc1c(C(=O)Oc2ccc(-c3cnc4ccccc4n3)cc2)cccc1[N+](=O)[O-],0,7,25*,.,-2,13
O=C1/C(=C\c2ccc(O)cc2)SC(=S)N1Cc1ccccc1,0,-5,5,0,24,.
COc1ccc(N2C(=O)CC(Sc3nc4ccccc4s3)C2=O)cc1 (stereo unspecified),0,1,4,0,4,.
COc1ccc(OCc2cc(C(=O)NC3CCOCC3)no2)c2ccccc12,0,0,30*,0,0,2

# Compound activity as filed in PubChem BioAssay.
